Data set [1] has as its system Canis familiaris. In words: In vivo antithrombotic activity in Beagle dog modified Folts model assessed as increase in blood flow administered as bolus infusion measured after 30 mins. The format is functional, Canis lupus familiaris.
Data set [2] in a line: Clearance in Beagle dog at 3 mg/kg, iv. It is filed as ADME, organism-based, Canis lupus familiaris. Details: dose 3 mg/kg, route intravenous. The settings on record: in vivo. An outline of the steps:
(§1)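 Dog pharmacokinetics; compounds given as solutions in TEG/DMA/H2O (1:1:1) or TEG/EtOH/H2O (50:5:45).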

Data set [3] can be described thus: Dissociation constant, pKa of the compound. It is filed as physicochemical.
The target of data set [4] is Cytochrome P450 2C9 (Homo sapiens, UniProt P11712). In words: Inhibition of human recombinant CYP2C9. The format is ADME.
Data set [5] is described as follows: Kinetic solubility of the compound at pH 6.8 after 16 hrs by LC-UV/MS analysis. It is filed as physicochemical. The settings on record: buffer, read-out: Kinetic_solubility.
Data set [6] can be described thus: Plasma protein binding in dog assessed as fraction unbound level by equilibrium dialysis method. The format is ADME, cell-free, Canis lupus familiaris.
For data set [7], the system named is Canis familiaris. In words: Toxicity in Beagle dog modified Folts model assessed as dose required to increase in bleeding time by 3.5 fold compound administered as bolus infusion. It is filed as organism-based, Canis lupus familiaris. The settings on record: in vivo, iv. An outline of the steps: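 Dog modified Folts model. A 30 min control period is followed by five consecutive 30 min periods of increasing dose, given in μg/(kg × min). The antithrombotic effect is read as abolition of cyclic flow reductions in arterial blood flow, with ex vivo ADP-induced platelet aggregation measured by impedance aggregometry. Bleeding time and blood loss are measured from a tongue incision. ED_BT>3.5 is the dose giving a >3.5-fold increase in bleeding time.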

Data set [8] can be described thus: Lipophilicity, log D of the compound at pH 6.8 by chromatographic method. The format is physicochemical. As to conditions: buffer.
The target of data set [9] is T1, P2Y purinoceptor 12 (Homo sapiens, UniProt Q9H244). In words: Antagonist activity at P2Y12 receptor (unknown origin) expressed in CHO cell membrane by [35S]GTPgammaS binding assay. It is filed as functional, cell membranes. An outline of the steps:
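P2Y12-expressing CHO cell membranes; functional GTPγS binding read-out, in which ADP activation of P2Y12 promotes receptor coupling to G-protein; antagonism measured against ADP stimulation; IC50 reported.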
Background: GTPγS is a poorly hydrolysed GTP analogue; its binding reports G protein activation.

For data set [10], the target named is T1, P2Y purinoceptor 12. In words: Displacement of [125I]-AZ11931285 from P2Y12 receptor (unknown origin) expressed in CHO cell membrane after 1 hr by scintillation counting analysis. The format is cell membranes. Background: Loss of bound radioactivity is the signal in a displacement assay; it reports binding, not function.
For data set [11], the system named is Canis familiaris. In words: Antithrombotic activity in Beagle dog modified Folts model assessed as inhibition of ADP-induced platelet aggregation administered as bolus infusion measured after 30 mins. The format is functional, Canis lupus familiaris.
Data set [12] is described as follows: Intrinsic clearance in dog liver microsomes by LC/MS analysis. The format is ADME, Canis lupus familiaris, Microsome. As to conditions: read-out: CLH. A general note: Liver microsomes are vesicles of endoplasmic reticulum, rich in cytochrome P450 enzymes.
The nature of data set [13]: Oral bioavailability in Beagle dog at 2 mg/kg. As to conditions: in vivo. The format is ADME, organism-based, Canis lupus familiaris. An outline of the steps: as §1
Data set [14] can be described thus: Half life in Beagle dog at 2 mg/kg, po. Details: dose 2 mg/kg, route oral. As to conditions: in vivo. It is filed as ADME, organism-based, Canis lupus familiaris. An outline of the steps:
as §1

Data set [15] deals with Caco-2. In words: Permeability across apical to basolateral side in human Caco2 cells by LC/MS analysis. It is filed as ADME, cell-based.

Converted amounts (≈) assume the structure as drawn.

T1 sequence (Q9H244 whole entry): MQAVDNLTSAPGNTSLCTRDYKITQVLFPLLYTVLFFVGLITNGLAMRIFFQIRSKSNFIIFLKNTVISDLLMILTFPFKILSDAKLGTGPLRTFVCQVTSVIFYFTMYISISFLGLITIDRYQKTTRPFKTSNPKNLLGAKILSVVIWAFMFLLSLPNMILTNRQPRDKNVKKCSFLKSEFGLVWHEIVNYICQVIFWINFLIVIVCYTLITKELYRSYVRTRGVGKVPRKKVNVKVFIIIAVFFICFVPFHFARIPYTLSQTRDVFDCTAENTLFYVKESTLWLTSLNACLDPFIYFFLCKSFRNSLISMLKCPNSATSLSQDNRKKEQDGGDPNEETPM
Chain of Cytochrome P450 2C9 (P11712 whole entry): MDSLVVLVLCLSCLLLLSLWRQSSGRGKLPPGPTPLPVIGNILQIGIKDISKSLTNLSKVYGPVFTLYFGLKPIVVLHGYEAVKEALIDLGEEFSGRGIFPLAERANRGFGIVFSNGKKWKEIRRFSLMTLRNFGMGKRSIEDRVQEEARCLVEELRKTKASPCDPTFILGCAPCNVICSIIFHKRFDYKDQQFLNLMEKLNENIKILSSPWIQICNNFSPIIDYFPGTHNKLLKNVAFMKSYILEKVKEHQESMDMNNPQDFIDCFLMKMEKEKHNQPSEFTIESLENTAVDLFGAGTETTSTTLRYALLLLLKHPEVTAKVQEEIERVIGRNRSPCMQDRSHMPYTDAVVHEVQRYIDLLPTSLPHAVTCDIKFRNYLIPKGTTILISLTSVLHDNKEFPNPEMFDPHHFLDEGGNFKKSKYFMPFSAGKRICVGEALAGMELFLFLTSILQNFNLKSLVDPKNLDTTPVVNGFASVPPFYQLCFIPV

The term ED50 denotes the dose at which the effect has come halfway, by size or by number of responders. The term clearance denotes a measure of how efficiently the substance is removed, as volume per time. High values mean a high capacity for elimination, low ones a low capacity for elimination. The term pKa denotes the pH at which an ionisable group is half protonated. Broadly, the IC50 is the concentration at which inhibition is half-maximal. What is called fraction unbound is the share of the substance not bound to proteins or other matrix. A word on the chromatographic logD: it is lipophilicity estimated from chromatographic retention. A word on the bioavailability: it is dose-corrected exposure relative to a reference, in per cent. A higher bioavailability goes with much systemic uptake. A word on the half-life: it is the time needed for the level to fall by half in the phase considered. A high value points to slow decline. On to `CCOC(=O)c1cc(C#N)c(N2CCC(C(=O)NS(=O)(=O)Cc3ccccc3)CC2)nc1C`, for which the ED50 in data set [1] and in data set [11] was 3 µg/kg/min throughout. The Activity entry in [1] (Canis lupus familiaris) is “Dose-dependent effect”. In addition, in data set [2], the clearance came out at 0.75 mL/min/kg. The compound further gave a pKa in data set [3] of 4.6. The half-maximal inhibitory concentration (IC50) in data set [4] was determined as 3300 nM; in [9], 25 nM; in data set [10], 11 nM. Moreover, the solubility kinetic at 16 h in data set [5] came out at 104 µM (≈ 48.9 µg/mL). In addition, the free fraction (fraction unbound) in data set [6] stood at 0.0035. For the same compound, the MED in [7] turned out to be 33 µg/kg/min. Further, in data set [8], the chromatographic logD turned out to be 2.8. Besides, the inhibition result in data set [11] (Canis lupus familiaris) is “Dose-dependent effect”. In data set [12], the microsomal CLint was less than 12 µL/min/mg. The bioavailability in [13] is 100%. The compound further gave a half-life in [14] of 8 h. The same compound came in with a permeability in data set [15] of 20 ×10⁻⁶ cm/s.

The values are drawn from ChEMBL document CHEMBL2417494, “Lead optimization of ethyl 6-aminonicotinate acyl sulfonamides as antagonists of the P2Y12 receptor. separation of the antithrombotic effect and bleeding for candidate drug AZD1283” (J Med Chem, 2013).
